Source: ChEMBL document CHEMBL3112570, “Design, synthesis, and evaluation of pyrrolo[2,1-f][1,2,4]triazine derivatives as novel hedgehog signaling pathway inhibitors” (Bioorg Med Chem, 2014)

Tests used:
[1] = Inhibition of hedgehog signaling pathway in mouse NIH/3T3 cells after 48 hrs by Gli-luciferase reporter gene assay; format: cell-based; conditions: NIH3T3, 48 h
How it was run: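 NIH3T3 cells stably carrying a Gli-luciferase reporter, kept in DMEM + 10% FBS with puromycin. Seeded at 2 × 10⁴ cells/well and cultured overnight at 37 °C, 5% CO₂. Compounds added as an 8-point series (0.05–300 nM) in medium with 0.5% FBS plus Sonic Hedgehog agonist 0.7 µg/mL, n = 4 wells per concentration, 48 h. […] Lysates read by dual-luciferase.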

[2] = Mean residence time (0 to t) in Sprague-Dawley rat at 1 mg/kg, iv by LC/MS/MS analysis; format: ADME, organism-based; design: dose 1 mg/kg, route intravenous; conditions: in vivo
How it was run: (§1)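 Sprague-Dawley rats dosed iv at 1 mg/kg (n = 3). Blood samples were centrifuged at 4000 rpm for 5 min at 4 °C to give plasma. PK parameters were derived from plasma concentration-time data by noncompartmental analysis.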

[3] = Clearance in Sprague-Dawley rat at 1 mg/kg, iv by LC/MS/MS analysis; format: ADME, organism-based; design: dose 1 mg/kg, route intravenous; conditions: in vivo; how it was run: as §1
[4] = AUC in Sprague-Dawley rat at 1 mg/kg, iv by LC/MS/MS analysis; format: ADME, organism-based; design: dose 1 mg/kg, route intravenous; conditions: plasma; how it was run: as §1
[5] = Elimination half life in Sprague-Dawley rat at 1 mg/kg, iv by LC/MS/MS analysis; format: ADME, organism-based; design: dose 1 mg/kg, route intravenous; conditions: in vivo, read-out: beta t1/2 (converted); how it was run: as §1
[6] = Cmax in Sprague-Dawley rat at 1 mg/kg, iv by LC/MS/MS analysis; format: ADME, organism-based; design: dose 1 mg/kg, route intravenous; conditions: in vivo; how it was run: as §1
[7] = Apparent volume of distribution in Sprague-Dawley rat at 1 mg/kg, iv by LC/MS/MS analysis; format: ADME, organism-based; design: dose 1 mg/kg, route intravenous; conditions: in vivo, read-out: Vz; how it was run: as §1

Row | SMILES | IC50 [1] [nM] | MRT last [2] [h] | clearance [3] [mL/min/kg] | AUC [4] [ng·h/mL] | half-life [5] [h] | Cmax [6] [ng/mL] | Vd [7] [L/kg]
1 | Cc1cccc(C)c1NC(=O)c1ccc(Nc2nc(C)c(C)c(-c3ccc(OC(F)(F)F)cc3)n2)cc1 | 1.6 | – | – | – | – | – | –
2 | Cc1cc(-c2ccc(OC(F)(F)F)cc2)nc(Nc2ccc(C(=O)Nc3c(C)cccc3C)cc2)n1 | 1.4 | – | – | – | – | – | –
3 | CCCc1cc(-c2ccc(OC(F)(F)F)cc2)nc(Nc2ccc(C(=O)Nc3c(C)cccc3C)cc2)n1 | 0.8 | – | – | – | – | – | –
4 | CCc1cnc(Nc2ccc(C(=O)Nc3c(C)cccc3C)cc2)nc1-c1ccc(OC(F)(F)F)cc1 | 5.3 | – | – | – | – | – | –
5 | Cc1ccc(CN2CCCCC2)cc1NC(=O)c1ccc(Nc2nc(-c3cnn(C)c3)c3cccn3n2)cc1 | 11.1 | – | – | – | – | – | –
6 | Cc1ccc(CN2CCCC2)cc1NC(=O)c1ccc(Nc2nc(-c3cnn(C)c3)c3cccn3n2)cc1 | 12.3 | – | – | – | – | – | –
7 | Cc1ccc(CN2CCOCC2)cc1NC(=O)c1ccc(Nc2nc(-c3ccccc3)c3cccn3n2)cc1 | 1.5 | – | – | – | – | – | –
8 | Cc1ccc(CN2CCOCC2)cc1NC(=O)c1ccc(Nc2nc(-c3ccccn3)c3cccn3n2)cc1 | 0.97 | 1.64 | 22 | 764 | 1.51 | 637 | 2.85
9 | Cc1ccc(CN2CCOCC2)cc1NC(=O)c1ccc(Nc2nc(-c3cccnc3)c3cccn3n2)cc1 | 1.6 | – | – | – | – | – | –
10 | Cc1ccc(CN2CCOCC2)cc1NC(=O)c1ccc(Nc2nc(-c3ccc(OC(F)(F)F)cc3)c3cccn3n2)cn1 | 1.1 | 3.49 | 8.38 | 1940 | 8.34 | 4190 | 5.97
11 | O=C(Nc1cccc(CN2CCOCC2)c1)c1ccc(Nc2nc(-c3ccc(OC(F)(F)F)cc3)c3cccn3n2)cn1 | 8.8 | – | – | – | – | – | –
12 | Cc1ccc(CN2CCOCC2)cc1NC(=O)c1ccc(Nc2nc(-c3ccccn3)c3cccn3n2)cn1 | 1.1 | – | – | – | – | – | –
13 | Cc1ccc(CN2CCOCC2)cc1NC(=O)c1ccc(Nc2nc(-c3ccccn3)c3cccn3n2)c(F)c1 | 0.73 | – | – | – | – | – | –
14 | Cc1ccc(CN2CCCCC2)cc1NC(=O)c1ccc(Nc2nc(-c3ccc(OC(F)(F)F)cc3)c3cccn3n2)cc1 | 0.62 | – | – | – | – | – | –
15 | Cc1ccc(CN2CCCC2)cc1NC(=O)c1ccc(Nc2nc(-c3ccc(OC(F)(F)F)cc3)c3cccn3n2)cc1 | 1.7 | – | – | – | – | – | –
16 | Cc1ccc(CN2CCOCC2)cc1NC(=O)c1ccc(Nc2nc(-c3cnn(C)c3)c3cccn3n2)cc1 | 1.2 | 1.31 | 21.1 | 791 | 1.23 | 1070 | 2.19
17 | Cc1ccc(CN2CCN(C)CC2)cc1NC(=O)c1ccc(Nc2nc(-c3cnn(C)c3)c3cccn3n2)cc1 | 7.5 | – | – | – | – | – | –
18 | Cc1ccc(CN2CCN(C)CC2)cc1NC(=O)c1ccc(Nc2nc(-c3ccc(OC(F)(F)F)cc3)c3cccn3n2)cc1 | 1.7 | – | – | – | – | – | –
19 | Cc1cccc(C)c1NC(=O)c1ccc(Nc2nc(-c3ccc(OC(F)(F)F)cc3)c3cccn3n2)cc1 | 1.6 | 4.68 | 9.66 | 1430 | 15.2 | 2440 | 12.6
20 | Cc1ccc(CN2CCOCC2)cc1NC(=O)c1ccc(Nc2nc(-c3ccc(OC(F)(F)F)cc3)c3cccn3n2)cc1 | 0.83 | 4.83 | 6.9 | 2230 | 8.86 | 2720 | 5.23
21 | CS(=O)(=O)c1ccc(C(=O)Nc2ccc(Cl)c(-c3ccccn3)c2)c(Cl)c1 [VISMODEGIB] | 7.2 | 2.23 | 6.77 | 2460 | 1.64 | 1250 | –
